Experimental data as given in ChEMBL document CHEMBL1140724, “Identification of human intestinal carboxylesterase as the primary enzyme for activation of a doxazolidine carbamate prodrug” (J Med Chem, 2008).
pIC50: −log10 of the molar value. Blank lines part the entries; values can stand above or below the molecule they belong to.

Key:
[1] = Growth inhibition of human U373MG cells containing UhCE1 expressing plasmid after 1 hr; assay type: functional, cell-based, U-373MG ATCC; conditions: U373 MG
Method in brief: (§1)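 U373MG glioblastoma cells (vector U373IRES, hCE1-overexpressing UhCE1, or hiCE-overexpressing UhiCE) were cultured in DMEM with 10% fetal calf serum and no antibiotics. They were exposed to graded prodrug for 1 h. Growth inhibition was measured as IC50, with points as mean ± standard deviation of six measurements.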

[2] = Growth inhibition of human U373MG cells containing UhiCE expressing plasmid after 1 hr; assay type: functional, cell-based, U-373MG ATCC; conditions: U373 MG; method in brief: as §1
[3] = Growth inhibition of human U373MG cells containing U373IRES plasmid after 1 hr; assay type: functional, cell-based, U-373MG ATCC; conditions: U373 MG; method in brief: as §1
MCF7 [4] = assay: (§2) Growth inhibition of doxorubicin-sensitive human MCF7 cells after 24 hrs; assay type: functional
Method in brief: (§3)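 MCF-7 or MCF-7/Adr cells in RPMI 1640 with 10% fetal calf serum were seeded and left overnight to adhere. Medium was then replaced with complete medium holding prodrug in DMSO (1% final), alone or with additive: recombinant hiCE 250 ng/mL, hCE1 2.5 µg/mL, pig liver esterase 30 µg/mL, or N-Hep G2 lysate 83.5 µg protein/mL. Exposure was 24 h, then fresh medium.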

SK-HEP1 = assay: Growth inhibition of human SK-HEP-1 cells; assay type: functional, cell-based
MCF7 [5] = assay: Growth inhibition of doxorubicin-sensitive human MCF7 cells after 24 hrs in presence of N-Hep G2 lysate; assay type: functional, cell-based; conditions: MCF7, 24 h; method in brief: as §3
MCF7 [6] = assay: Growth inhibition of doxorubicin-sensitive human MCF7 cells after 24 hrs in presence of N-Hep G2 lysate relative to pentyl PABC-Doxorubicin; assay type: functional
[7] = Growth inhibition of human N-HepG2 cells; assay type: functional, cell-based
[8] = Growth inhibition of doxorubicin-resistant human MCF7/Adr cells after 24 hrs; assay type: functional, cell-based; conditions: NCI/ADR-RES; method in brief: as §3
HepG2 = assay: Growth inhibition of human HepG2 cells; assay type: functional, cell-based
[9] = Growth inhibition of […] human MCF7/Adr cells after 24 hrs in presence of human intestinal carboxylesterase relative to pentyl PABC-Doxorubicin; assay type: functional, NCI/ADR-RES
MCF7 [10] = assay: Growth inhibition of doxorubicin-sensitive human MCF7 cells after 24 hrs in presence of pig liver esterase; assay type: functional, cell-based; conditions: MCF7, 24 h; method in brief: as §3
[11] = Growth inhibition of […] human MCF7/Adr cells after 24 hrs in presence of N-Hep G2 lysate relative to pentyl PABC-Doxorubicin; assay type: functional, NCI/ADR-RES
[12] = Growth inhibition of […] human MCF7/Adr cells after 24 hrs in presence of N-Hep G2 lysate; assay type: functional, cell-based; conditions: NCI/ADR-RES; method in brief: as §3
[13] = Growth inhibition of human MCF7/Adr cells; assay type: functional, cell-based; conditions: NCI/ADR-RES
[14] = Growth inhibition of rat H9c2(2-1) cells; assay type: functional
MCF7 [15] = assay: Growth inhibition of doxorubicin-sensitive human MCF7 cells after 24 hrs in presence of human intestinal carboxylesterase; assay type: functional, cell-based; conditions: MCF7, 24 h; method in brief: as §3
[16] = Growth inhibition of human U373MG cells containing UhiCE expressing plasmid after 1 hr relative to pentyl PABC-Doxorubicin; assay type: functional, U-373MG ATCC
Method in brief: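 UhiCE cells were preincubated 2 h with 10 µM benzil, a membrane-permeable CE inhibitor, before 1 h prodrug exposure. IC50 was compared with prodrug alone, using means of six measurements.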

MCF7 [17] = assay: Growth inhibition of human MCF7 cells; assay type: functional, cell-based
MCF7 [18] = assay: Growth inhibition of doxorubicin-sensitive human MCF7 cells after 24 hrs in presence of pig liver esterase relative to pentyl PABC-Doxorubicin; assay type: functional
Homo sapiens = species: Homo sapiens; assay: Hydrolysing activity of human recombinant intestinal carboxylesterase
Method in brief: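 Recombinant baculovirus-expressed hiCE (26 µg/mL) was incubated with 50 µM prodrug in 5% DMSO with FBS/RPMI/PBS pH 7.4. Timed aliquots were quenched in equal-volume ethanol, held at -20 °C overnight and centrifuged. 1 unit = 1 µM Dox per hour; specific activity is per mg protein.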

[19] = Growth inhibition of human U373IRES cells after 1 hr; assay type: functional, U-373MG ATCC; method in brief: as §1
[20] = Growth inhibition of doxorubicin-resistant human MCF7/Adr cells after 24 hrs in presence of human intestinal carboxylesterase; assay type: functional, NCI/ADR-RES; method in brief: as §3
Sus scrofa = species: Sus scrofa; assay: Hydrolysing activity of pig liver esterase assessed as doxorubicin production
[21] = Growth inhibition of […] human MCF7/Adr cells after 24 hrs in presence of human intestinal carboxylesterase; assay type: functional, cell-based; conditions: NCI/ADR-RES; method in brief: as §3
MCF7 [22] = assay: as §2; assay type: functional, cell-based; conditions: MCF7, 24 h; method in brief: as §3
MCF7 [23] = assay: Growth inhibition of doxorubicin-sensitive human MCF7 cells after 24 hrs in presence of human intestinal carboxylesterase relative to pentyl PABC-Doxorubicin; assay type: functional
MCF7 [24] = assay: Growth inhibition of doxorubicin-sensitive human MCF7 cells after 24 hrs in presence of human carboxylesterase 1; assay type: functional, cell-based; conditions: MCF7, 24 h; method in brief: as §3
MCF7 [25] = assay: Growth inhibition of doxorubicin-sensitive human MCF7 cells after 24 hrs in presence of human carboxylesterase 1 relative to pentyl PABC-Doxorubicin; assay type: functional
[26] = Growth inhibition of […] human MCF7/Adr cells after 24 hrs in presence of human carboxylesterase 1 relative to pentyl PABC-Doxorubicin; assay type: functional, NCI/ADR-RES
[27] = Growth inhibition of human MCF7/Adr cells after 24 hrs in presence of human carboxylesterase 1; conditions: NCI/ADR-RES

Compound: COc1cccc2c1C(=O)c1c(O)c3c(c(O)c1C2=O)C[C@@](O)(C(=O)CO)C[C@@H]3OC1C[C@H](N)[C@H](O)[C@H](C)O1 (single isomer, unassigned) [DOXORUBICIN]
- pIC50 [1]: 6.80
- pIC50 [2]: 6.70
- pIC50 [3]: 6.80

- pIC50 (SK-HEP1): 6.00
- pIC50 (MCF7 [5]): 6.60
- pIC50 (HepG2): 7.30
- pIC50 (MCF7 [10]): 8.40
- pIC50 (MCF7 [15]): 7.80
- pIC50 (MCF7 [17]): 5.60
- Activity (Homo sapiens): 0.065 µM/h
- Activity (Sus scrofa): 47 µM/h
- pIC50 (MCF7 [22]): < 6.00
Compound: CCCCCOC(=O)Nc1ccc(COC(=O)N2CO[C@@H]3[C@H](C)O[C@H](O[C@H]4C[C@](O)(C(=O)CO)Cc5c(O)c6c(c(O)c54)C(=O)c4c(OC)cccc4C6=O)C[C@@H]32)cc1
- Fold change (MCF7 [4]): 1
- Fold change (MCF7 [6]): >4
- pIC50 [7]: 7.70
- pIC50 [8]: < 6.00
- Fold change [9]: >79
- Fold change [11]: >6
- pIC50 [12]: 6.80
- pIC50 [13]: 6.50
- pIC50 [1]: < 6.00
- pIC50 [14]: 6.20
- Fold change [16]: >20
- pIC50 [3]: < 6.00
- Fold change (MCF7 [18]): >100
- Fold change [19]: 1
- Fold change [20]: > 79
- pIC50 [21]: 7.90
- Fold change (MCF7 [23]): >63

- pIC50 (MCF7 [24]): 6.00
- pIC50 [27]: 6.10
- pIC50 (MCF7 [22]): < 6.00
Compound: O=S(=O)(Nc1ccc(NS(=O)(=O)c2ccc(Cl)cc2)cc1)c1ccc(Cl)cc1
- pIC50 [8]: < 6.00
- Fold change (MCF7 [25]): >1
- Fold change [26]: >1
